Among the data in ChEMBL document CHEMBL4732114, “Design and structural optimization of novel 2H-benzo[h]chromene derivatives that target AcrB and reverse bacterial multidrug resistance” (Eur J Med Chem, 2021) are Activity, fold change (FC) and inhibition values, retold here.

The source made the active and inactive calls. The calls are words filed in the database; no cut-off is given here.

Data set [1] deals with Cell membrane. Description: Induction of outer membrane permeabilization in wild type Escherichia coli BW25113 assessed as increase in nitrocefin hydrolysis at 8 ug/ml in presence of CCCP by spectroscopic analysis. Conditions: dose 8 µg/ml. A digest of the protocol:
(§1)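 Intact E. coli were treated with 10 μM CCCP to block nitrocefin efflux, then given compound, nothing, or polymyxin B as permeabilizer control. Nitrocefin was added, and hydrolysis by periplasmic β-lactamase was followed as the rise in absorbance at 490 nm. Duplicate experiments were run on different days.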

Data set [2] concerns the target T1, Multidrug efflux pump subunit AcrB (Escherichia coli (strain K12)) (UniProt P31224).
T1 sequence (whole entry): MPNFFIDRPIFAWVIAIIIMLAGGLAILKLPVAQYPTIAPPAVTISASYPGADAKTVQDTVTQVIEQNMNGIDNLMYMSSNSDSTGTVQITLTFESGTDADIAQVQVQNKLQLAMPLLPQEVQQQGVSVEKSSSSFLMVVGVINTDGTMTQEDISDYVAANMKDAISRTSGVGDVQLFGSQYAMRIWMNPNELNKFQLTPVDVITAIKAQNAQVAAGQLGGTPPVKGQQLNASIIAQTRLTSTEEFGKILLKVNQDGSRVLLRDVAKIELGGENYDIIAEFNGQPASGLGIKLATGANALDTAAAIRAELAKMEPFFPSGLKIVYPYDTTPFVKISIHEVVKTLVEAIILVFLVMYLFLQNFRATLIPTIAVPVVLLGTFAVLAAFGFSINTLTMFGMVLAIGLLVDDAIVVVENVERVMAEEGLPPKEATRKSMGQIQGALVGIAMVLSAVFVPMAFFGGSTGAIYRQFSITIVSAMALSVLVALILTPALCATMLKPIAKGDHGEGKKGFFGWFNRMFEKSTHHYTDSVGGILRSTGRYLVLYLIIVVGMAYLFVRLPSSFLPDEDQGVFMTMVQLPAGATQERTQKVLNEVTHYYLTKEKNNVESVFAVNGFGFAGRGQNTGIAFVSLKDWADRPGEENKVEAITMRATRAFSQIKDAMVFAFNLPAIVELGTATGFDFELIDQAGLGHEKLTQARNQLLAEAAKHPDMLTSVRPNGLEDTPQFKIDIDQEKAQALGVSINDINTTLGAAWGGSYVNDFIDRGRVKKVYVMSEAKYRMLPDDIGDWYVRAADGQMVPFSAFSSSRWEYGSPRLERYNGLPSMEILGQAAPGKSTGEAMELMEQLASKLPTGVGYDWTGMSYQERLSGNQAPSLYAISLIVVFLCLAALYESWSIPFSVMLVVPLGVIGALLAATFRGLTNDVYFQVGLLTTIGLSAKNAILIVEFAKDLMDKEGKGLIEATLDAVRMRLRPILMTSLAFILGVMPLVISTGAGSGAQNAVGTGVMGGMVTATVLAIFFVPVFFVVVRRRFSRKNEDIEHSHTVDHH
The data set can be described thus: Inhibition of AcrB in multidrug-resistant Escherichia coli BW25113 assessed as potentiation of levofloxacin-induced antibacterial activity by measuring fold change in levofloxacin MIC at 8 ug/ml by checkerboard titration method relative to levofloxacin MIC. The conditions noted are these: dose 8.0 µg/ml.

Data set [3] relates to Cell membrane. Description: Induction of inner membrane permeabilization in wild type Escherichia coli BW25113 assessed as perturbation of proton motive force at 8 ug/ml measured after 10 mins in presence of CCCP and glucose by Di0C2(3) probe based fluorescence assay. The conditions noted are these: escherichia coli bw25113, 10 min, dose 8 µg/ml. A digest of the protocol:
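Cell suspensions were left untreated or exposed to 8-128 µg/mL compound for 10 min. DiOC₂(3) was then added and fluorescence followed to a plateau. Cells were re-energized with 0.5% glucose, and the rise in fluorescence was read as membrane-potential build-up. CCCP was added last to dissipate the potential.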

Data set [4] deals with Cell membrane. Description: Induction of outer membrane permeabilization in wild type Escherichia coli BW25113 assessed as increase in nitrocefin hydrolysis at 32 ug/ml in presence of CCCP by spectroscopic analysis. The conditions noted are these: dose 32 µg/ml. Put shortly: as §1
Data set [5] addresses T1, Multidrug efflux pump subunit AcrB (Escherichia coli (strain K12)). Description: Inhibition of AcrB in Escherichia coli BW25113 assessed as reduction in glucose-induced nile red efflux at 50 uM preincubated for 15 mins followed by nile red addition and incubated for 3 hrs in shaker in presence of CCCP by fluorimetric analysis. Conditions: time 3.25 hrs. Put shortly: (§2)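 Wild-type and AcrB-deleted cells were preloaded with Nile Red, with or without compound. Fluorescence was recorded, and efflux was triggered at 100 s with 0.2% glucose. Traces were compared with the deletion-strain level. Triplicate experiments used different cell batches.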

Data set [6] concerns Cell membrane. The data set can be described thus: Induction of outer membrane permeabilization in wild type Escherichia coli BW25113 assessed as increase in nitrocefin hydrolysis at 256 ug/ml in presence of CCCP by spectroscopic analysis. Conditions: dose 256 µg/ml. Put shortly:
as §1

The target in data set [7] is T1, Multidrug efflux pump subunit AcrB (Escherichia coli (strain K12)). The data set can be described thus: Inhibition of AcrB in Escherichia coli BW25113 assessed as reduction in glucose-induced nile red efflux at 100 to 200 uM preincubated for 15 mins followed by nile red addition and incubated for 3 hrs in shaker in presence of CCCP by fluorimetric analysis. The conditions noted are these: dose 100-200 µM, time 3.25 hrs. Put shortly: as §2

A short description of data set [8]: Cytotoxicity against human HepG2 cells assessed as growth inhibition at 10 uM relative to control. The data set is classed as cell-based. Conditions: read-out: GI. A digest of the protocol:
(§3)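 HepG2 cells treated at 10 μM and at 100 μM. Cell viability or inhibition rate recorded per concentration, with paclitaxel as positive control.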

Data set [9] in a line: Cytotoxicity against human HepG2 cells assessed as growth inhibition at 100 uM relative to control. In kind it is cell-based. Conditions: read-out: GI. Put shortly:
as §3

Data set [10] concerns the target T1, Multidrug efflux pump subunit AcrB (Escherichia coli (strain K12)). Description: Inhibition of AcrB in multidrug-resistant Escherichia coli BW25113 assessed as potentiation of tetraphenylphosphonium-induced antibacterial activity by measuring fold change in tetraphenylphosphonium MIC at 8 ug/ml by checkerboard titration method relative to tetraphenylphosphonium MIC. The conditions noted are these: dose 8.0 µg/ml.

Data set [11] shares this target. The data set can be described thus: Inhibition of AcrB in multidrug-resistant Escherichia coli BW25113 assessed as potentiation of chloramphenicol-induced antibacterial activity by measuring fold change in chloramphenicol MIC at 128 ug/ml by checkerboard titration method relative to chloramphenicol MIC. Conditions: dose 128.0 µg/ml.
The target is the same in data set [12]. The data set can be described thus: Inhibition of AcrB in multidrug-resistant Escherichia coli BW25113 assessed as potentiation of tetraphenylphosphonium-induced antibacterial activity by measuring fold change in tetraphenylphosphonium MIC at 128 ug/ml by checkerboard titration method relative to tetraphenylphosphonium MIC. The conditions noted are these: dose 128.0 µg/ml.

For data set [13] the target is unchanged. Description: Inhibition of AcrB in multidrug-resistant Escherichia coli BW25113 assessed as potentiation of erythromycin-induced antibacterial activity by measuring fold change in erythromycin MIC at 128 ug/ml by checkerboard titration method relative to erythromycin MIC. The conditions noted are these: dose 128.0 µg/ml.
For data set [14] the target is unchanged. Description: Inhibition of AcrB in multidrug-resistant Escherichia coli BW25113 assessed as potentiation of tetraphenylphosphonium-induced antibacterial activity by measuring fold change in tetraphenylphosphonium MIC at 64 ug/ml by checkerboard titration method relative to tetraphenylphosphonium MIC. The conditions noted are these: dose 64.0 µg/ml.
For data set [15] the target is unchanged. Description: Inhibition of AcrB in multidrug-resistant Escherichia coli BW25113 assessed as potentiation of chloramphenicol-induced antibacterial activity by measuring fold change in chloramphenicol MIC at 64 ug/ml by checkerboard titration method relative to chloramphenicol MIC. The conditions noted are these: dose 64.0 µg/ml.

Regarding `CC1CN(C(=O)c2cc3c(OCc4c(Cl)cccc4Cl)cccc3c3c2CCC(C)(C)O3)CC(C)O1` (centres undefined), the Activity entry in [1] and in data set [3] was “Not Active” throughout. In addition, the fold change (FC) in data set [2] is 2.
On to `C=CC(=O)Nc1ccc(COc2cccc3c4c(c(Cn5cnnn5)cc23)CCC(C)(C)O4)cc1`, for which the Activity result in [4] is “Not Active”. Besides, the inhibition result in data set [5] is “Active”.
For the molecule `CC1(C)CCc2c(-c3nnco3)cc3c(OCc4ccc([N+](=O)[O-])cc4)cccc3c2O1`, the Activity entry in [6] is recorded as “Not Active”.
The same measure, in the same setting: to `Cc1ccccc1COc1cccc2c3c(c(-c4nnco4)cc12)CCC(C)(C)O3` belongs “Not Active”.
With `CC1(C)CC(=O)c2ccc(OCCNC3CCCC3)cc2O1`, the inhibition entry in data set [7] was “Active”.
Turning to `CNC(=O)c1ccc(COc2cccc3c4c(c(Cn5cnnn5)cc23)CCC(C)(C)O4)cc1`, the inhibition result in data set [7] was “Active”.
`CC(C)NCCOc1ccc2c(c1)OC(C)(C)CC2=O`: the Activity result in [3] is on record as “Not Active”.
Turning to `COc1cccc(COc2cccc3c4c(c(C(=O)N5CCOCC5)cc23)CCC(C)(C)O4)c1`, the inhibition result in data set [5] was “Active”.
In the case of `CC1(C)CCc2c(C(=O)N3CCOCC3)cc3c(OCc4ccccc4)cccc3c2O1`, in data set [8], the inhibition at 10 µM came to 2%. For the same molecule, the Activity result in data set [3] is “Not Active”. For the same molecule, in [9], the inhibition at 100 µM came to 66%.
Regarding `Cc1ccc(COc2cccc3c4c(c(-c5nnco5)cc23)CCC(C)(C)O4)cc1`, the fold change (FC) is 2 in [10]; less than 16 in [11]; less than 16 in data set [12]; 2 in data set [2]; less than 16 in data set [13]. In addition, the inhibition at 10 µM in [8] was found to be 6%. Besides, the inhibition at 100 µM in data set [9] amounted to 87%.
On to `CC1(C)CCc2c(-c3nnco3)cc3c(OCc4ccc(C#N)cc4)cccc3c2O1`, for which, in [5], the inhibition entry is “Active”.
As to `CC1(C)CCc2c(C(=O)N3CCOCC3)cc3c(OCc4ccc(C(F)(F)F)cc4)cccc3c2O1`, the inhibition entry in data set [5] was “Active”. In [3], the Activity result is on record as “Not Active”.
Consider `COc1cccc(COc2cccc3c4c(c(-c5nnco5)cc23)CCC(C)(C)O4)c1`, for which the inhibition result in data set [7] was “Active”.
Turning to `CC1(C)CC(=O)c2ccc(OCC(=O)Nc3ccc(C#N)c(C(F)(F)F)c3)cc2O1`, the inhibition result in [7] is “Active”. In addition, the fold change (FC) in [14] was 4; in [15], 2.
Take `C=CC(=O)Nc1ccc(COc2cccc3c4c(c(C(=O)N5CCOCC5)cc23)CCC(C)(C)O4)cc1`: the Activity result in data set [3] is “Not Active”.
